# Screening results from PubChem.
# MEX-5 binding: C. elegans MEX-5 TCR-2 RNA binding activity; Q9XUB2; MEX-5/FITC-TCR2 RNA binding, fluorescence polarization; hits give low values; activity score (negative = inhibition of binding), % at 10 µM; hit rate 0.38% among 300,000; AID 1832;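 active = inhibition past about -25% in most replicates, and total fluorescence under double the plate's negative control median, limit read from the data; inconclusive = replicates evenly split on the limit, or fluorescence at least double controls; inactive = too little inhibition in most replicates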
# HCV NS3 hel inh: inhibitors of Hepatitis C virus NS3 helicase; NS3 helicase DNA unwinding, Cy5 molecular beacon fluorescence; inhibition, % at 10.9 µM; hit rate 0.56% among 290,000;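 active = inhibition above the mean of all tested compounds plus 3 SD, set per campaign, cut at about 35% in these data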
#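 Assay system: hepatitis C virus NS3 helicase domain fragment enzyme. Also added: annealed dual-labelled DNA beacon duplex, ATP-started. Timing: 1 h reaction at 25 °C, ATP-initiated. Technique: Cy5 fluorescence at 0 and 60 min, beacon hairpin quenching. Evaluation: % inhibition of unwinding. Replication: one well per compound.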
# EBV gp42 block: blocks Epstein-Barr virus glycoprotein 42 binding; hit rate 0.42% among 220,000; AID 1085; Q1HVG2; inhibition, % (tested at 21.74 µM); Fluorescence polarization binding assay, mP read-out; in the data active = inhibition above about 50%
# Target sequence (Q1HVG2 whole entry, looked up): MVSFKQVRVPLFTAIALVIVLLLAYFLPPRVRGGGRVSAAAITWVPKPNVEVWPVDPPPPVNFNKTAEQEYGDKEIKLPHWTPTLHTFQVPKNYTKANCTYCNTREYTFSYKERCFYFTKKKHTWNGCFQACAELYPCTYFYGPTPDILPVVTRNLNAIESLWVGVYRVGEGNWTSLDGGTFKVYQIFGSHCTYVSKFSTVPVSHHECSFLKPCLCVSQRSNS
# ZTA counter: counter-screen for EBNA-1 inhibitors: inhibitors of Epstein-Barr virus ZTA; P03206; ZTA-DNA binding, fluorescence polarization; inhibition, % at 11 µM; hit rate 0.15% among 320,000; in the data active = inhibition above about 33%
# Target sequence (P03206 whole entry, looked up): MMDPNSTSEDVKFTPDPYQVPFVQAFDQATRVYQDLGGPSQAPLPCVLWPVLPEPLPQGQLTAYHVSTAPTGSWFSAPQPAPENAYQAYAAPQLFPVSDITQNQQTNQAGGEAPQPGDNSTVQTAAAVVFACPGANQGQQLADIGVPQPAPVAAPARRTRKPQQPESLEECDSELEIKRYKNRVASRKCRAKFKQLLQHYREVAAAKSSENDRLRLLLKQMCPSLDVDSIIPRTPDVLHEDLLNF
# HCV core dimer: HCV core protein dimerization inhibition; TR-FRET GST/Flag-core106 dimerization, 1536-well; inhibition, % at 5 µM; hit rate 0.33% among 300,000;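 active = inhibition above the mean of all tested compounds plus 3 SD, set per screening campaign, cut at about 45% in these data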
#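 System: GST-tagged and Flag-tagged HCV core protein residues 1-106 / Input: core106 proteins, GST 13.5 nM and Flag 17 nM / Buffer or medium: KF-containing HEPES buffer, pH 7.45, DTT, CHAPS, BSA / Probe or stimulus: Eu-anti-GST and XL665-anti-Flag labelled anti-tag antibodies / Schedule: 4 h, 22.5 °C incubation / Technique: TR-FRET 671 and 617 nm emission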
# EBNA-1 inh: blocks EBNA-1 binding to DNA. inhibition, % at 14.8 µM. EBNA-1 DNA binding, fluorescence polarization. hit rate 0.34% among 300,000; in the data active = inhibition above about 28%
# Hits are given with their value; n = inactive; u = inconclusive; x = not tested or not shown. A selection: hits, their analogues and other compounds. The true share with any hit is near 1.7%.
SMILES,MEX-5 binding,HCV NS3 hel inh,EBV gp42 block,ZTA counter,HCV core dimer,EBNA-1 inh
N=C1C(c2nc3ccccc3s2)=C(O)CN1c1ccccc1,n,n,n,n,n,n
CS(=O)(=O)N(CC(=O)N1CCOCC1)c1ccccc1Br,n,n,x,x,x,x
Cc1c(N)cc(N)cc1C(=O)O,-49,n,n,n,n,n
N#Cc1c(N)sc(=S)c2c1CCCCC2,-26,n,n,n,n,n
COc1cccc(OC)c1C(=O)Nc1sc2c(c1C(N)=O)CCN(Cc1ccccc1)C2,n,n,x,n,n,n
CCCCn1c(O)c(N=Nc2ccccc2O)c2ccccc21,x,x,x,n,x,x
CC(=C/c1ccccc1)/C=N/NC(=O)c1cnccn1,n,n,144,n,n,n
O=C(O)C(=O)/C(=C\c1ccc([N+](=O)[O-])cc1)c1ccc2ccccc2n1,n,n,n,n,n,n
O=c1c2ccccc2[nH]c(=S)n1Cc1ccc2c(c1)OCO2,n,n,n,n,n,n
CCCCC1=CC2=C(c3ccco3)C(=O)C(C)(OC(=O)c3ccc(OC)cc3)C(=O)C2=CN1Cc1ccc(OC)cc1 (stereo unspecified),n,x,n,x,x,x
CC(C)c1ccc(/C=C/C(=O)n2nnc3ccccc32)cc1,n,n,85,n,n,n
Cc1ccc(/C=C(\C#N)C(=O)Nc2c(C)cccc2C)s1,-46,n,n,n,n,n
Cc1ccccc1NC(=O)CN1C(=O)S/C(=C\c2ccc(-c3cc(C(=O)O)ccc3C)o2)C1=O,-54,n,n,x,x,x
CC(=O)OCCc1c2ccccc2c(CCCN(C)C)c2ccccc12,x,x,x,n,n,n
CCn1c(SC(C)C(=O)O)nc2sc3c(c2c1=O)CCC3 (stereo unspecified),x,n,52,n,n,n
O=C(CSc1nc2c(c(=O)n1-c1ccc(Br)cc1)SCC2)Nc1nccs1,n,n,n,n,n,32
NS(=O)(=O)c1ccc(-c2cccc(/C=C3\SC(=O)NC3=O)c2)cc1,-36,n,x,n,n,n
CCOc1cc(/C=N/Nc2ccccc2Cl)ccc1OCC(=O)O,x,53,n,n,n,n
O=S(=O)(c1ccccc1)c1nc(Nc2cccc(O)c2)sc1Cl,n,n,n,n,n,n
CCn1c2ccccc2c(=O)c2ccccc21,-28,n,n,n,n,n
O=C1C=CC(=O)C(C2=C3C(=O)N(CCc4ccccc4)CC(=O)N3CCC2)=C1,-47,n,n,n,n,n
Cc1onc(-c2ccccc2Cl)c1C(=O)NCc1ccco1,n,n,n,n,57,n
C=C(C)C(=O)N1CC2(CC(c3cccc(NC(=O)/C=C\C=C/C)c3)=NO2)C[C@H]1C(N)=O (stereo partly specified),n,x,n,n,56,n
CC(C)C(C)NC(=O)CSc1nnc(-c2c[nH]c3ccccc23)o1 (stereo unspecified),n,n,n,n,n,n
COc1cccc(-n2nnc3c(=O)n(Cc4ccc(C)cc4)cnc32)c1,n,n,n,n,n,n
SMILES,MEX-5 binding,HCV NS3 hel inh,EBV gp42 block,ZTA counter,HCV core dimer,EBNA-1 inh
NS(=O)(=O)c1ccc(-c2ccc(/C=C3\NC(=S)NC3=O)o2)cc1,-65,n,x,n,n,n
CCOc1cc(C(c2c(C)[nH][nH]c2=O)c2c(C)[nH][nH]c2=O)cc([N+](=O)[O-])c1O,-68,n,x,n,n,n
O=C(Nc1ccc(N2CCOCC2)cc1)c1ccc(Cl)c(S(=O)(=O)N2CCCCC2)c1,x,x,x,n,x,x
CCC1(c2ccc(F)cc2)NC(=O)N(CC(=O)c2cc(C)n(C3CC3)c2C)C1=O (stereo unspecified),n,x,x,n,n,n
CCOc1ccc(C2C(C#N)=C(N)SC(N)=C2C#N)cc1OC,n,n,n,n,57,n
O=C1C=C(O)c2c(O)cc(O)c(O)c2C1=O,-100,x,x,n,n,n
Cc1cc(C(=O)O)ccc1-c1ccc(/C=C2\SC(=O)N(CC(=O)Nc3ccc4c(c3)OCO4)C2=O)o1,x,n,x,x,x,x
O=C(CCC(=O)c1ccc[nH]1)c1ccc(Cl)cc1,n,n,n,n,53,n
Cc1ccc(-c2csc(NC(=O)CN3C(=O)CCC3=O)n2)cc1,n,n,n,n,n,n
Cc1cccc(C(=O)NC(C(=O)Nc2cccc(S(=O)(=O)N3CCCC3)c2)C(C)C)c1 (stereo unspecified),x,x,x,n,x,x
O=C(NCCCN1CCCC1=O)C1CCN(S(=O)(=O)c2ccccc2)CC1,x,x,x,n,x,x
CCCn1c(SCC(=O)NC2CCCC2)nc2c1c(=O)n(C)c(=O)n2C,n,n,x,n,n,n
COC(=O)c1ccc(=O)c2nc3/c(=C/O)c(O)cc(=O)c3[nH]c12,x,n,98,n,n,103
O=C(COC(=O)C1CC2C=CC1C2)NCc1ccco1 (stereo unspecified),n,n,n,n,76,n
O=C(NCc1ccccc1)c1ccc(NC(=O)c2ccccc2F)cc1,n,n,x,n,n,n
C=CCOC(=O)c1cc(-c2ccc(/C=C3\C(=O)NC(=O)C(C#N)=C3C)o2)ccc1Cl,x,n,57,x,x,x
CCCCN1C(=O)/C(=C/C=C2\Oc3ccccc3N2CC)SC1=S,-28,n,104,x,x,x
CCOc1ccc(OCCC(=O)N(CC)CC(=O)NCc2cccs2)cc1,x,x,x,n,x,x
Cc1c(C(=O)Nc2ccc(S(N)(=O)=O)cc2)oc2ccc(Cl)cc12,n,n,n,n,n,n
O=C1C([N+](=O)[O-])=C(O)c2cccc3cccc1c23,-40,n,x,x,x,x
O=C(CSCc1nc2scc(-c3cccs3)c2c(=O)[nH]1)Nc1ccccn1,n,n,x,n,n,n
Cc1ccc(S(=O)(=O)/N=C(\N)Nc2nc(C)c3cc(C)ccc3n2)cc1,n,n,n,n,n,n
CC1CC1C(=O)Nc1nc(-c2cccs2)c(-c2cccs2)s1 (stereo unspecified),n,n,n,n,50,n
Cc1ccc(-c2ccc(/C=C(\C#N)C(=O)Nc3cc(C)nn3-c3ccccc3)o2)cc1,u,n,120,n,n,n
N#CC(C(=O)NC1CCCCC1)c1nc2ccccc2nc1N1CCN(c2ccc(F)cc2)CC1 (stereo unspecified),-76,n,n,x,x,x
SMILES,MEX-5 binding,HCV NS3 hel inh,EBV gp42 block,ZTA counter,HCV core dimer,EBNA-1 inh
O=C(O)C(=O)/C(=C\c1ccccc1)c1ccc2ccccc2n1,n,n,n,n,n,n
O=C(Nc1ccncc1)c1cc(S(=O)(=O)N2CCOCC2)ccc1Cl,n,x,x,n,n,n
O=C1N=c2ccc(Br)cc2=C1c1sc(=O)[nH]c1O,-26,n,x,n,n,n
C=CCN1C(=O)/C(=C\C=C2\N(C)c3ccccc3C2(C)C)SC1=S,n,n,90,n,n,n
Cc1c(Cl)cccc1NC(=O)C1CC2CCC1C2 (stereo unspecified),n,x,x,n,n,n
Cc1nnc2ccc(-c3ccc(NC(=O)Cc4cccs4)cc3)nn12,n,n,n,n,56,n
